# Assay outcomes deposited in PubChem BioAssay by Johns Hopkins Ion Channel Center.
# MrgX1 antagonist: antagonists of human MrgX1 receptor; MRGX1-HEK293 calcium flux, Fluo-4, BAM8-22 antagonism; active compounds read low; B-score at 10 µM; Q96LB2; AID 588676; 310,000 compounds, 1.3% hits;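 active = calcium-response B-score plate-corrected more than 3 library SD below zero, starting fluorescence within 5 deviations, no agonist response on first addition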;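 note: peak minus trough fluorescence over baseline after final BAM8-22 challenge near maximal dose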
# Target sequence (Q96LB2 whole entry, looked up): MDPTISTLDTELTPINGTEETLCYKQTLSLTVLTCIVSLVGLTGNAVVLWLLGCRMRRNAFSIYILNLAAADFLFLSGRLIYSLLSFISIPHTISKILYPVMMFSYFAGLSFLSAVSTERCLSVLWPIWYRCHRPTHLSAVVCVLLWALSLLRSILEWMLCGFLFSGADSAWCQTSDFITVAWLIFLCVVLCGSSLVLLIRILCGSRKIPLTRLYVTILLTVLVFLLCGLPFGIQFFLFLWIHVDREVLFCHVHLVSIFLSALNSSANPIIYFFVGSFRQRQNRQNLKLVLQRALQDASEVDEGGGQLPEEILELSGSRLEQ
# RGS4 pot: RGS4 potentiation or activation; 310,000 compounds, 0.92% hits; HEK293 M3R/inducible RGS4, carbachol calcium flux Fluo4; active compounds read low; AID 463111; B-score at 10 µM;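 active = B-score of the integrated calcium signal more than 4 SD below the library mean, with starting fluorescence not abnormally high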;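 note: negative B-score means reduced calcium response which marks RGS4 activation or potentiation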
#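 Also added: carbachol at ECmax as muscarinic agonist stimulus; Assay system: HEK293 cells with stable M3R and inducible RGS4; Timing: overnight RGS4 induction, 30 min dye load 37 °C, 20 min compound RT; Measured by: Fluo4-AM (2 µM) calcium-flux fluorescence, kinetic read.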
# MrgX1 ag: activates human MrgX1 receptor signaling; AID 588627; B-score at 10 µM; 310,000 compounds, 0.44% hits; MrgX1-HEK293 cells, Fluo-4 calcium fluorescence, agonist mode; active compounds read high; Q96LB2;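 active = calcium response B-score plate-corrected fluorescence ratio at least 3 library SD, with starting fluorescence B-score inside 5 SD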
#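 Material: MrgX1-expressing HEK293 cells / Dosing: compound as first of three additions / Incubation: overnight seeding, then 1 h dark dye loading / Signal: Fluo-4 NW calcium fluorescence / Evaluation: B-scored fluorescence response ratio / Benchmarks: positive and negative control wells on each plate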
# MrgX1 PAM: human MrgX1 positive allosteric modulation, primary screen; Q96LB2; MrgX1-HEK293, Fluo-4 calcium flux, FDSS; active compounds read high; B-score at 10 µM; 310,000 compounds, 0.63% hits; AID 588675;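 active = plate-corrected calcium response at least 3 library SD above typical, normal starting fluorescence, not activating the receptor alone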;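 note: compound read alongside a low EC10 to EC30 dose of BAM8-22 agonist; peak minus trough fluorescence over baseline measured at the second addition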
# RGS4 inh: human RGS4 inhibition | B-score at 10 µM | HEK293 M3R/RGS4 inducible, Fluo-4 calcium flux; active compounds read high; triggered by carbachol at its EC20 | AID 463165 | 310,000 compounds, 0.45% hits;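 active = B-score, a plate-corrected calcium signal, over three deviations above library mean, with baseline fluorescence within five deviations of library mean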;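 note: RGS4 expression induced by doxycycline in cells with stable M3 receptor; B-score is computed from the integrated fluorescence ratio over baseline after carbachol; higher B-score means a larger calcium signal and so more RGS4 inhibition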
# Target sequence (P49798 whole entry, looked up): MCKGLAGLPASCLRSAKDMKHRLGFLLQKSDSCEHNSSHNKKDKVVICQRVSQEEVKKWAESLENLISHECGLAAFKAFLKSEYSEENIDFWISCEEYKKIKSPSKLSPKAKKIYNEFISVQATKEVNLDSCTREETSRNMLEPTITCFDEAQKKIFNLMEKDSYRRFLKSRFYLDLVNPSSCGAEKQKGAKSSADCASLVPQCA
# MrgX1 antag conf: reconfirmed antagonist of human MrgX1 receptor signaling. remaining BAM8-22 calcium response % of control (active compounds read low), % at 10 µM. 2,300 compounds, 19% hits. shares compounds with MrgX1 antagonist. MrgX1-HEK293, BAM8-22 calcium flux, Fluo-4; active compounds read low;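 active = remaining agonist calcium response no higher than 100% minus 3 SD of agonist-only control wells, with starting fluorescence near control levels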;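 note: agonist BAM8-22 given at a near maximal EC90 to ECmax level; peak minus minimum fluorescence divided by baseline after agonist addition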
# HEK293 Ca flux: activity in parental HEK293 cells lacking MrgX1; AID 624111; 4,000 compounds, 2% hits; Fluo-4 calcium fluorescence, FDSS; shares compounds with MrgX1 antagonist; fluorescence ratio F(max-min)/F0 at 10 µM;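 active = duplicate-averaged calcium fluorescence ratio at least three times the standard deviation of buffer wells, a nonspecific response in parental cells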
# HEK293 Ca counter: activity in parental HEK293 cells without MrgX1. parental HEK293 calcium flux, Fluo-4 fluorescence ratio; active compounds read high. 4,000 compounds, 0.4% hits. shares compounds with MrgX1 antagonist. AID 624114. fluorescence ratio F(max-min)/F0 at 10 µM;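 active = calcium fluorescence ratio, averaged over duplicates, at least 3 SD of the buffer-well ratio, meaning a nonspecific response in receptor-free cells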;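 note: untransfected parental HEK293 lacking MrgX1 used as counterscreen for MrgX1 allosteric activators; fluorescence change taken during the second addition on a kinetic imager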
# HEK293 Ca cntr2: activity in parental HEK293 cells lacking MrgX1 receptor; shares compounds with MrgX1 antagonist; Fluo-4 calcium fluorescence (FDSS); active compounds read high; fluorescence ratio F(max-min)/F0 at 10 µM; 4,000 compounds, 8.7% hits; AID 624115;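 active = calcium fluorescence ratio at least three times the spread of buffer wells, meaning a non-specific response in parental cells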
# * = called active by the depositor; i = inactive; · = no result shown. This is a sample that favours compounds with a hit; in the whole collection about 3.5% have one here.
SMILES,MrgX1 antagonist,RGS4 pot,MrgX1 ag,MrgX1 PAM,RGS4 inh,MrgX1 antag conf,HEK293 Ca flux,HEK293 Ca counter,HEK293 Ca cntr2
Cc1ccc(NC(=O)CSc2nc(=O)n(CCCN3CCOCC3)c3c2CCCC3)c(C)c1,i,i,i,i,i,·,·,·,·
Cn1c(=O)n(Cc2ccc(Br)cc2)c2ccccc21,-9.3*,i,i,i,i,i,i,i,i
Cc1ccc(C(=O)N/C(=C\c2ccccc2)C(=O)NCCN2CCOCC2)cc1,i,i,i,i,i,·,·,·,·
Cc1cc2nc3n(c2cc1C)CC1CC(C(=O)NCc2cccc(C(F)(F)F)c2)N(C)C31 (stereo unspecified),-5.5*,i,i,i,i,i,i,i,i
CSc1nnc(NC(=O)c2nc(S(=O)(=O)Cc3ccccc3)ncc2Cl)s1,-4.7*,i,i,i,i,71%*,i,i,i
COC(=O)c1cn(CCOc2ccccc2)c2ccccc12,i,i,i,i,i,·,·,·,·
C/C(=N\OC(=O)Nc1ccccc1)c1cnn(-c2cc(C(F)(F)F)cc(C)n2)c1C,i,i,i,i,i,·,·,·,·
CC(C)(C)SCCNC(=O)CN(c1ccccc1)S(=O)(=O)c1ccc(F)cc1,i,i,i,i,i,·,·,·,·
CCOC(=O)Cc1csc(NC(=O)Nc2cccc(Cl)c2)n1,-7.4*,i,i,i,i,i,i,i,i
O=C(CNS(=O)(=O)c1cccs1)N1CCc2ccccc2C1,i,i,i,i,i,·,·,·,·
COc1ccc(CN(CC(=O)NCc2ccc(F)cc2)C(=O)CCC(=O)Nc2nccs2)cc1,i,i,i,i,i,·,·,·,·
CCOc1cc(N2CCOCC2)c(OCC)cc1NC(=O)c1ccc(C)cc1,-12*,i,i,i,i,i,i,i,i
O=C(c1cccc(-n2cccc2)c1)N1CCN(S(=O)(=O)c2c(F)cccc2F)CC1,-6.1*,i,i,i,i,i,i,i,i
COC(=O)c1ccc(Nc2ncnc3c2cnn3-c2cccc(C)c2)cc1,-4.8*,i,i,i,i,i,i,i,i
CC1CC(C)CN(C(=S)Nc2ccc(SC(F)F)cc2)C1 (stereo unspecified),-5*,i,i,i,i,i,i,i,i
CC(=O)N1CCc2cc(Br)cc(S(=O)(=O)NCCCN3CCC(C)CC3)c21,i,·,i,i,·,·,·,·,·
O=C(Oc1ccc(C(=S)N2CCOCC2)cc1)c1ccc([N+](=O)[O-])cc1[N+](=O)[O-],i,i,i,i,i,·,·,·,·
CCOc1ccc(CCNC(=O)CN2C(=O)CCSc3ccccc32)cc1,i,i,i,i,i,·,·,·,·
Cc1ccc(NC(=O)Nc2nnc(-c3ccncc3)s2)cc1C,-6.1*,i,i,i,i,64%*,i,i,i
CCCCCCCCCCCC(=O)NC(C(=O)O)C(O)c1ccccc1 (stereo unspecified),i,i,i,i,i,·,·,·,·
COc1cc(C)c(S(=O)(=O)NC2CC(C)(C)NC(C)(C)C2)cc1C,-8.3*,i,i,i,i,i,i,i,i
CC(=O)Nc1ccc2c(c1)N(C(C)=O)c1ccccc1CC2,-4.7*,i,i,i,i,82%*,i,i,i
CCOC(=O)c1c(NC(=O)COc2ccc3ccc(=O)oc3c2)sc(C(=O)N(C)C)c1C,i,i,i,i,i,·,·,·,·
CC(C)(C)NC(=O)c1cccc(NC(=O)c2ccc3c(c2)C(=O)N(C(C)(C)C)C3=O)c1,-11*,-7.1*,i,i,i,79%*,i,i,i
CN(C)c1nc(SCc2ccccc2)nc(N2CCOCC2)n1,-6.4*,i,i,i,i,i,i,i,i
SMILES,MrgX1 antagonist,RGS4 pot,MrgX1 ag,MrgX1 PAM,RGS4 inh,MrgX1 antag conf,HEK293 Ca flux,HEK293 Ca counter,HEK293 Ca cntr2
Cc1cc2c(NC(=O)Nc3ccc(C(C)(C)C)cc3)cccc2nn1,-6.9*,i,i,i,i,78%*,i,i,i
Cc1ccc2oc(C(=O)Nc3nnc(C)s3)c(C)c2c1,-4.7*,i,i,i,i,i,i,i,i
CCC(C)C(NC(=O)c1ccc(Cl)cc1)C(=O)Nc1cccnc1 (stereo unspecified),-7.6*,i,i,i,i,i,i,i,i
CCOC(=O)c1cnc(-n2nc(C)cc2C)nc1NC1CCCCC1,-4.9*,i,i,i,i,67%*,i,i,i
COc1ccc(S(=O)(=O)NC(C)C(=O)NCc2ccc3c(c2)OCO3)cc1OC (stereo unspecified),i,i,i,i,i,·,·,·,·
CCCCCCSc1cc(-c2nc3cc(C)ccn3c2NCCCC)ccc1OC,i,i,i,i,i,·,·,·,·
CCOc1nc(Nc2ccc(OC)c(Cl)c2)nc(OCC)n1,-4.8*,i,i,i,i,i,i,i,i
COc1cc(NC(=O)c2cccc(NC3=NC4CS(=O)(=O)CC4S3)c2)cc(OC)c1OC (stereo unspecified),i,i,i,i,i,·,·,·,·
O=c1c2oc3ccccc3c2ncn1Cc1ccc(F)cc1,i,i,i,i,i,·,·,·,·
Cc1cc(C)c(S(=O)(=O)N2CCOC2CNC(=O)C(=O)NCc2ccncc2)c(C)c1 (stereo unspecified),i,i,i,i,i,·,·,·,·
CCN1CCN(C(=O)NC2CC(=O)N(c3ccc(OC)cc3)C2)CC1 (stereo unspecified),i,i,i,i,i,·,·,·,·
COc1ccc(CC(=O)OCC(=O)NCc2ccco2)cc1OC,-5.3*,i,i,i,i,i,i,i,i
COc1cccc(-c2c(C(=O)N/N=C/c3ccc(C)s3)nnn2-c2nonc2N)c1,i,i,i,i,i,·,·,·,·
Cc1nc2cc(C(=O)O)ccc2n1-c1ccccc1,i,i,i,i,i,·,·,·,·
COc1ccc(-c2cc(-c3ccc(O)cc3)nc(N)c2C#N)cc1OC,i,i,i,i,i,·,·,·,·
CCOC(=O)C1CCN(S(=O)(=O)c2ccc3c(c2)CCCN3C(C)=O)CC1,i,i,i,i,i,·,·,·,·
CCN(CC)c1ccc(/C=C/C(=O)c2cccnc2)cc1,i,i,i,i,i,·,·,·,·
